pIC50: −log10 of the molar value. Active and inactive are the calls of the source. The calls are words filed in the database; no cut-off is given here.
Columns and labels:
[1] = tested on: HCT-116; experiment: Inhibition of colony formation in human HCT116 cells at 15 to 50 uM after 2 weeks using crystal violet staining; format: functional, cell-based
In short: (§1)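 Cells plated at 200 per well and treated after 24 h adherence at 15, 25 or 50 μM. Colonies stained with crystal violet after 2 weeks and counted. Plating efficiency taken from untreated wells, survival fraction from treated colony counts. Two experiments in duplicate, mean ± SD.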

[2] = tested on: HCT-8; experiment: Inhibition of colony formation in human HCT8 cells at 15 to 50 uM after 2 weeks using crystal violet staining; format: functional, cell-based; in short: as §1
[3] = tested on: HCT-116; experiment: Induction of apoptosis in human HCT116 cells assessed as early apoptotic cells at 50 uM after 48 hrs using annexin-V FITC and propidium iodide staining by flow cytometry (reference value: 4.80%); format: functional
[4] = tested on: HCT-116; experiment: Induction of apoptosis in human HCT116 cells assessed as early apoptotic cells at 15 uM after 48 hrs using annexin-V FITC and propidium iodide staining by flow cytometry (reference value: 4.80%); format: functional
[5] = tested on: HCT-116; experiment: Induction of apoptosis in human HCT116 cells assessed as early apoptotic cells at 25 uM after 48 hrs using annexin-V FITC and propidium iodide staining by flow cytometry (reference value: 4.80%); format: functional
[6] = tested on: HCT-116; experiment: Induction of apoptosis in human HCT116 cells assessed as late apoptotic cells at 25 uM after 48 hrs using annexin-V FITC and propidium iodide staining by flow cytometry (reference value: 1.59%); format: functional
[7] = tested on: DLD-1; experiment: Inhibition of colony formation in human DLD1 cells at 15 to 50 uM after 2 weeks using crystal violet staining; format: functional, cell-based; in short: as §1
[8] = tested on: HCT-116; experiment: Cell cycle arrest in human HCT116 cells at 15 to 50 uM after 48 hrs using propidium iodide staining by FACS analysis; format: functional, cell-based
In short: (§2)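 Cells seeded at ~2 × 10^5 per well, treated after 24 h at 15, 25 and 50 μM for 48 h. Harvested by trypsin, washed in cold PBS and fixed in 70% ice-cold ethanol. RNase-treated 1 h at 37 °C, stained with propidium iodide (50 μg mL−1) 20 min at room temperature, and analysed by FACS. Triplicate, mean ± SD.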

[9] = Cell cycle arrest in human HCT8 cells at 15 to 50 uM after 48 hrs using propidium iodide staining by FACS analysis; format: functional, cell-based; settings: HCT-8; in short: as §2
[10] = Cytotoxicity against human DLD1 cells assessed as cell viability after 48 hrs by MTT assay; format: functional, cell-based; settings: DLD-1, 48 h
[11] = tested on: HCT-116; experiment: Induction of apoptosis in human HCT116 cells assessed as late apoptotic cells at 15 uM after 48 hrs using annexin-V FITC and propidium iodide staining by flow cytometry (reference value: 1.59%); format: functional
[12] = tested on: HCT-116; experiment: Cytotoxicity against human HCT116 cells assessed as cell viability after 48 hrs by MTT assay; format: functional, cell-based; settings: HCT-116, 48 h
[13] = Cell cycle arrest in human DLD1 cells at 15 to 50 uM after 48 hrs using propidium iodide staining by FACS analysis; format: functional, cell-based; settings: DLD-1; in short: as §2
[14] = tested on: HCT-116; experiment: Induction of apoptosis in human HCT116 cells assessed as late apoptotic cells at 50 uM after 48 hrs using annexin-V FITC and propidium iodide staining by flow cytometry (reference value: 1.59%); format: functional
[15] = Cytotoxicity against human HCT8 cells assessed as cell viability after 48 hrs by MTT assay; format: functional, cell-based; settings: HCT-8, 48 h
[16] = tested on: HCT-116; experiment: Induction of apoptosis in human HCT116 cells assessed as increased level of cleaved caspase-7 at 10 to 50 uM by Western blot analysis; format: functional, cell-based
[17] = tested on: HCT-116; experiment: Ratio of lithocholic acid IC50 to compound IC50 for human HCT116 cells assessed as cell viability after 48 hrs by MTT assay; format: functional
[18] = tested on: HCT-8; experiment: Ratio of lithocholic acid IC50 to compound IC50 for human HCT8 cells assessed as cell viability after 48 hrs by MTT assay; format: functional
[19] = tested on: HCT-116; experiment: Inhibition of colony formation in human HCT116 cells at 15 uM after 2 weeks using crystal violet staining; format: functional; settings: HCT-116, 336 h
[20] = tested on: HCT-116; experiment: Antitumor activity against human HCT116 cells xenografted in nude mouse assessed as reduction in tumor volume at 20 mg/kg measured up to 25 days; format: functional; parameters: scale not given: the % may be the effect or the level left
[21] = Selectivity ratio of human DLD1 cells over CHO cells; format: cell-based; settings: Chinese hamster (CHO), DLD1 cells versus CHO cells
[22] = Selectivity ratio of human HCT116 cells over human THP1 cells; format: ADME, cell-based, HCT-116; settings: HCT116 cells versus THP1 cells
[23] = tested on: HCT-116; experiment: Induction of apoptosis in human HCT116 cells xenografted in nude mouse assessed as increased level of cleaved caspase-3 at 20 mg/kg after 6 days by Western blot analysis relative to control; format: functional, organism-based
In short: (§3)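 Female nude mice, 6 weeks old, received 1.5 × 10^6 HCT-116 cells in the right flank. At ~750 mm3 mice were split into groups of 5 and dosed from day 19 at 20 mg kg−1 near the tumour, vehicle as control. Tumours were harvested at sacrifice on day 25 and homogenised in RIPA buffer. Equal protein loaded, transferred to PVDF, blocked in 5% milk/TBST, primary antibodies overnight at 4 °C, HRP secondary, ECL detection.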

[24] = tested on: HCT-116; experiment: Induction of apoptosis in human HCT116 cells xenografted in nude mouse assessed as increased level of cleaved caspase-7 at 20 mg/kg after 6 days by Western blot analysis relative to control; format: functional, organism-based; in short: as §3
[25] = Selectivity ratio of human HCT116 cells over CHO cells; format: cell-based; settings: Chinese hamster (CHO), HCT116 cells versus CHO cells
[26] = Cell cycle arrest in human HCT8 cells assessed as accumulation at sub-G1 phase at 50 uM after 48 hrs using propidium iodide staining by FACS analysis; format: functional, cell-based; settings: HCT-8; in short: as §2
[27] = Cell cycle arrest in human DLD1 cells assessed as accumulation at sub-G1 phase at 50 uM after 48 hrs using propidium iodide staining by FACS analysis; format: functional, cell-based; settings: DLD-1; in short: as §2
[28] = tested on: A549; experiment: Selectivity for human HCT8 cells over human A549 cells; format: functional
[29] = tested on: A549; experiment: Selectivity ratio of human HCT116 cells over human A549 cells; format: functional
[30] = Selectivity ratio of human HCT8 cells over CHO cells; format: ADME, cell-based; settings: Chinese hamster (CHO), HCT8 cells versus CHO cells
[31] = tested on: HCT-116; experiment: Inhibition of colony formation in human HCT116 cells at 50 uM after 2 weeks using crystal violet staining; format: functional, cell-based; in short: as §1
[32] = tested on: A549; experiment: Selectivity ratio of human DLD1 cells over human A549 cells; format: functional
[33] = Retention time of the compound by HPLC method; format: physicochemical
[34] = tested on: HCT-116; experiment: Induction of apoptosis in human HCT116 cells assessed as apoptotic cells at 25 uM after 48 hrs using annexin-V FITC and propidium iodide staining by flow cytometry relative to lithocholic acid; format: functional
[35] = tested on: HCT-116; experiment: Induction of apoptosis in human HCT116 cells assessed as increased level of cleaved caspase-3 at 10 to 50 uM by Western blot analysis; format: functional, cell-based
[36] = tested on: HCT-116; experiment: Cell cycle arrest in human HCT116 cells assessed as accumulation at sub-G1 phase at 50 uM after 48 hrs using propidium iodide staining by FACS analysis; format: functional
[37] = tested on: HCT-116; experiment: Antitumor activity against human HCT116 cells xenografted in nude mouse assessed as reduction in tumor volume at 20 mg/kg after 6 days; format: functional; parameters: scale not given: the % may be the effect or the level left
[38] = Selectivity ratio of human HCT8 cells over human THP1 cells; format: ADME, cell-based, THP-1; settings: HCT8 cells versus THP1 cells
[39] = tested on: HCT-116; experiment: Induction of apoptosis in human HCT116 cells xenografted in nude mouse assessed as increased level of cleaved caspase-8 at 20 mg/kg after 6 days by Western blot analysis relative to control; format: functional, organism-based; in short: as §3
[40] = tested on: HCT-116; experiment: Induction of apoptosis in human HCT116 cells assessed as decreased level of procaspase-8 at 50 uM by Western blot analysis; format: functional, cell-based
[41] = tested on: HCT-116; experiment: Induction of apoptosis in human HCT116 cells assessed as apoptotic cells at 50 uM after 48 hrs using annexin-V FITC and propidium iodide staining by flow cytometry relative to lithocholic acid; format: functional
[42] = Toxicity in RBC (unknown origin) assessed as hemolytic activity; format: cell-based, Erythrocyte; settings: red blood cells
[43] = Selectivity ratio of human DLD1 cells over human THP1 cells; format: ADME, cell-based, THP-1; settings: DLD1 cells versus THP1 cells
[44] = tested on: HCT-116; experiment: Induction of apoptosis in human HCT116 cells assessed as increased level of procaspase-8 at 10 uM by Western blot analysis; format: functional, cell-based

C[C@H](CCC(=O)O)[C@H]1CC[C@H]2[C@@H]3CC[C@@H]4C[C@H](O)CC[C@]4(C)[C@H]3CC[C@]12C [LITHOCHOLIC ACID]
inhibition [1]: inactive | inhibition [2]: inactive | Activity [3]: 21.89% | Activity [4]: 10.21% | Activity [5]: 18.79% | Activity [6]: 11.54% | inhibition [7]: inactive | Activity [8]: inactive | Activity [9]: inactive | pIC50 [10]: 3.76 | Activity [11]: 8.88% | pIC50 [12]: 4.09 | Activity [13]: inactive | Activity [14]: 13.15% | pIC50 [15]: 4.01

COC(=O)CC[C@@H](C)[C@H]1CC[C@H]2[C@@H]3CC[C@@H]4C[C@H](OC(=O)C[N+]5(C)CCCCC5)CC[C@]4(C)[C@H]3CC[C@]12C.[Cl-]
Activity [16]: Active | Ratio IC50 [17]: 6 | inhibition [2]: Active | Ratio IC50 [18]: 6 | inhibition at 15 µM [19]: 50% | Activity [20]: 75% | selectivity ratio [21]: 5 | selectivity ratio [22]: 5 | Activity [3]: 41.19% | Activity [23]: Active | Activity [24]: Active | selectivity ratio [25]: 3 | Activity [4]: 9.04% | Activity [5]: 23.57% | Activity [26]: 40% | Activity [6]: 15.78% | inhibition [7]: Active | Activity [27]: 80% | selectivity ratio [28]: 2 | selectivity ratio [29]: 2 | selectivity ratio [30]: 5 | inhibition [31]: Active | selectivity ratio [32]: 2 | Retention_time [33]: 8.12 min | pIC50 [10]: 4.86 | Ratio [34]: 1.3 | Activity [35]: Active | Activity [11]: 12.47% | Activity [36]: 80% | pIC50 [12]: 4.93 | Activity [37]: 75% | selectivity ratio [38]: 5 | Activity [14]: 26.63% | Activity [39]: Active | Activity [40]: Active | Ratio [41]: 2 | HC50 [42]: > 1 mM | selectivity ratio [43]: 5 | Activity [44]: inactive | pIC50 [15]: 4.83

COC(=O)CC[C@@H](C)[C@H]1CC[C@H]2[C@@H]3CC[C@@H]4C[C@H](OC(=O)C[N+](C)(C)C)CC[C@]4(C)[C@H]3CC[C@]12C.[Cl-]
Retention_time [33]: 7.94 min | pIC50 [10]: 4.28 | pIC50 [12]: 4.42 | pIC50 [15]: 4.43

COC(=O)CC[C@@H](C)[C@H]1CC[C@H]2[C@@H]3CC[C@@H]4C[C@H](OC(=O)CN5CCOCC5)CC[C@]4(C)[C@H]3CC[C@]12C.Cl
Retention_time [33]: 24.17 min | pIC50 [10]: 3.75 | pIC50 [12]: 4.05 | pIC50 [15]: 3.92

COC(=O)CC[C@@H](C)[C@H]1CC[C@H]2[C@@H]3CC[C@@H]4C[C@H](OC(=O)C[n+]5ccc(N(C)C)cc5)CC[C@]4(C)[C@H]3CC[C@]12C.[Cl-]
Retention_time [33]: 7.9 min | pIC50 [10]: 4.77 | pIC50 [12]: 4.88 | pIC50 [15]: 4.23

COC(=O)CC[C@@H](C)[C@H]1CC[C@H]2[C@@H]3CC[C@@H]4C[C@H](OC(=O)C[N+]56CCN(CC5)CC6)CC[C@]4(C)[C@H]3CC[C@]12C.[Cl-]
Retention_time [33]: 7.98 min | pIC50 [10]: 4.33 | pIC50 [12]: 4.22 | pIC50 [15]: 4.12

— ChEMBL document CHEMBL3621166, “Synthesis, Structure-Activity Relationship, and Mechanistic Investigation of Lithocholic Acid Amphiphiles for Colon Cancer Therapy” (Medchemcomm, 2015)
